Screening data deposited in PubChem by several laboratories.
An excerpt weighted towards active compounds, which were near 1.9% of everything screened.
ABHD5 PLIN5 PPI = inhibitors of human ABHD5-perilipin-5 interaction; AID 602281; 360,000 compounds, 0.78% hits; Split G. princeps luciferase complementation, luminescence, 4 h; Q00G26+Q8WTS1; inhibition, % at 4 µM;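 active means inhibition above the mean inhibition across every tested compound plus 3 SD, cut at about 22% in these data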;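 further: 0% = DMSO only wells and the 100% control is not disclosed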
NadD inh = inhibitors of Staphylococcus aureus NadD. purified NadD enzyme, colorimetric absorbance read-out. inhibition, % at 20 µM. 360,000 compounds, 0.78% hits; in the data active means inhibition above about 26%
Rpn11 inh = inhibitors of human proteasome Rpn11; AID 588493; inhibition, % at 20 µM; human 26S proteasome, Ub4-pepOG fluorescence polarization; 20S core pre-blocked with epoxomicin; O00487; 360,000 compounds, 0.59% hits;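 active means inhibition at 20 µM, scaled to each plate's controls, above about 33%, limit read from the data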
Xi reactivation = X-chromosome reactivation activator; activation, % at 7.58 µM; 360,000 compounds, 0.055% hits; XiGFP mouse fibroblasts, % GFP-positive cells imaging, 3 d; cells co-treated with 5-aza-dC sensitizer; scaled so ellipticine positive control = 100%; AID 743238;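 active means mean normalized replicate activation at least 10% and every replicate at or above 10%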;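 further: 0% = median of on-plate neutral control wells and 100% = ellipticine 6 µM median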
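Assay system: SV40-immortalized XiGFP fibroblast cells, line 68-5-11; buffer or medium: DMEM plus 5-aza-dC sensitizer; compound: one concentration, pinned; timing: compounds 3 days, fix/stain 15 min at room temperature; benchmarks: positive control ellipticine, 6 µM final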
Rin1-Abl PPI inh = blocks binding of human Rin1 to Abl; P00519+Q13671; TR-FRET Rin1/Abl binding, biochemical; inhibition, % at 7.35 µM; 360,000 compounds, 0.4% hits; in the data active means inhibition above about 5%, passing the limit was not always enough
ABHD5-PLIN5 conf = confirmation of human ABHD5-PLIN5 interaction inhibitors | shares compounds with ABHD5 PLIN5 PPI | biochemical ABHD5-PLIN5 interaction, luminescence | inhibition, % at 4 µM | 2,200 compounds, 67% hits; in the data active means inhibition above about 23%;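 further: 0% = DMSO vehicle wells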
HNF4 counter = active in HNF4 split-luciferase counter-screen for ABHD5-PLIN5 inhibitors; shares compounds with ABHD5 PLIN5 PPI; HNF4 dimerization, luminescence, biochemical; inhibition, % at 4 µM; 2,200 compounds, 77% hits; AID 651674;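 active means mean inhibition across replicate wells exceeding the computed hit threshold, cut at about 13% in these data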;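 further: light from luciferase halves that rejoin when HNF4 fusion proteins dimerize; 0% = DMSO only wells and the 100% control is not given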
Target sequence (P41235 whole entry, looked up, the tested form may be a part): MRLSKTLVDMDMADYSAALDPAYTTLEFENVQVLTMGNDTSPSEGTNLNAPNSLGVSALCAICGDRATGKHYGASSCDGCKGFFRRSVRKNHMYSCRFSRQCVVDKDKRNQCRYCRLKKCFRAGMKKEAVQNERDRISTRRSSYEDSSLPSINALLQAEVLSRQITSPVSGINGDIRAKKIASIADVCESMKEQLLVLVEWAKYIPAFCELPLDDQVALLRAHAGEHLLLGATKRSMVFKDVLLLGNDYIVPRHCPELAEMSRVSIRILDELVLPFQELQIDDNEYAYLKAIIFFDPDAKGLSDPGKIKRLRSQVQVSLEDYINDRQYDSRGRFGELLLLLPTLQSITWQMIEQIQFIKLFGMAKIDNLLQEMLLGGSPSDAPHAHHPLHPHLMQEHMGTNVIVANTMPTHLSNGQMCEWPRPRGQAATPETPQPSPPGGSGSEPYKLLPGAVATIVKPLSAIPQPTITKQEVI
Active calls of the source: *; . = no result shown.

SMILES	ABHD5 PLIN5 PPI	NadD inh	Rpn11 inh	Xi reactivation	Rin1-Abl PPI inh	ABHD5-PLIN5 conf	HNF4 counter
C/C=C/c1cnc2c(c1)C(=O)N([C@@H](C)CO)C[C@@H](C)[C@@H](CN(C)C(=O)Nc1ccc(F)cc1)O2	.	.	.	-1	.	.	.
CN(C)CCCN(C(=O)c1ccco1)c1nc2ccc(Cl)cc2s1	24*	-8	-2	0	-4	18	10
COc1ccc(NC(=O)C(c2ccncc2)n2c(=O)c(-c3ccco3)nc3ccccc32)cc1 (stereo unspecified)	12	.	.	0	.	.	.
Cc1ccc(NN2C(=O)C=C(c3ccc(Cl)cc3)C2=O)cc1	95*	16	3	.	-1	101*	107*
N#C/C(=C\c1ccc(N2CCOCC2)o1)c1nc2ccccc2[nH]1	24*	4	.	.	-1	29*	51*
O=[N+]([O-])c1cc(Cc2ccccc2)cc(C=Nc2ccc(N3CCOCC3)cc2)c1O	1	27	-10	.	-6	.	.
NC(=O)C(C(=O)/C=C/c1ccc(Cl)cc1)=C1SCCS1	34*	2	0	1	1	56*	34*
CC(C)(C)NC(=O)C(c1ccccc1)n1c(=O)c(-c2ccco2)nc2ccccc21 (stereo unspecified)	75*	.	.	0	.	77*	26*
O=[N+]([O-])c1ccc(N=Nc2ncc[nH]2)cc1	30*	-2	15	7	2	57*	52*
COC(=O)C(CC(=O)c1ccc(Br)cc1)n1nc(C)cc1C (stereo unspecified)	37*	-4	2	0	4	11	52*
COc1ccc(NC(=O)C(c2cccc3ccccc23)n2c(=O)c(-c3ccco3)nc3ccccc32)cc1 (stereo unspecified)	26*	.	.	0	.	23*	3
C[C@H]1CN([C@@H](C)CO)C(=O)c2cccc(NC(=O)Nc3ccc4c(c3)OCO4)c2O[C@@H]1CN(C)Cc1ccc(Cl)c(Cl)c1	.	.	.	0	.	.	.
CC(C)(C)NC(=O)C(c1cccc2ccccc12)n1c(=O)c(-c2cc3ccccc3[nH]2)nc2ccccc21 (stereo unspecified)	-7	.	.	0	.	.	.
COC(=O)C1=C(C)NC2=C(C(=O)CCC2)C1c1ccc(-c2ccsc2C(=O)OC)o1 (stereo unspecified)	24*	-6	-2	0	-1	8	10
COc1ccccc1NS(=O)(=O)c1cc(NC(C)=O)ccc1N1CCCCC1	9	2	5	0	2	.	.
Cc1ccc(/C=C/C(=O)Nc2ccc(S(N)(=O)=O)cc2)o1	36*	4	8	0	3	64*	81*
O=[N+]([O-])c1ccc(N2CCc3ccccc3C2)cc1	31*	-1	-4	0	-4	60*	58*
O=c1[nH]c(/C=C/c2cccnc2)c([N+](=O)[O-])c(=O)[nH]1	40*	1	2	0	-3	56*	41*
COc1ccc2c3c(n(C)c2c1)[C@H](CO)N(C(C)=O)CC31CN(Cc2cccnc2)C1	.	.	.	0	.	.	.
C=C1C(=O)[C@]23C[C@H]1CC[C@H]2[C@]1(C)[C@@H](OC(C)=O)CC[C@@](C)(C(=O)OC)[C@H]1C[C@@H]3OC(C)=O	56*	-1	1	0	3	71*	98*
C[C@@H]1CN([C@H](C)CO)C(=O)c2cc(NC(=O)Cc3ccccc3)ccc2O[C@@H](C)CCCCO[C@H]1CN(C)S(=O)(=O)c1ccc(Cl)cc1	.	.	.	0	.	.	.
C[C@@H]1CN([C@@H](C)CO)C(=O)c2cc(NC(=O)Nc3ccc(C(F)(F)F)cc3)ccc2O[C@@H](C)CCCCO[C@H]1CN(C)S(=O)(=O)c1cccs1	.	.	.	0	.	.	.
CN(C)CCN(Cc1ccco1)c1ccccn1	46*	-2	-2	0	1	35*	0
COc1cc(CN2CCCC(C(=O)c3ccc4c5c(cccc35)CC4)C2)cc(OC)c1O (stereo unspecified)	29*	15	4	0	-3	15	40*
C=C1C(=O)[C@]23C[C@H]1CC[C@H]2[C@]1(C)[C@@H](O)CC[C@@](C)(C(=O)O)[C@H]1C[C@@H]3O	31*	-3	-2	0	4	33*	89*
SMILES	ABHD5 PLIN5 PPI	NadD inh	Rpn11 inh	Xi reactivation	Rin1-Abl PPI inh	ABHD5-PLIN5 conf	HNF4 counter
Cc1[nH]nc(-c2ccc(O)cc2O)c1Oc1ccccc1	24*	-2	-7	.	-2	18	36*
CC(C)N(C(C)C)S(=O)(=O)c1ccc(Cl)nc1	-3	-6	0	0	4	.	.
O=c1c2c3c(sc2n(CCN2CCCC2)c(=O)n1Cc1ccco1)CCCCC3	16	2	7	.	0	.	.
CN(Cc1ccco1)C(=O)CCc1nc2sc3c(c2c(=O)[nH]1)CCCC3	24*	0	10	0	3	26*	43*
O=C(C=Cc1ccco1)c1ccc([N+](=O)[O-])cc1	35*	1	-5	0	-1	47*	42*
O=C(Cc1ccccn1)N[C@H]1CC[C@H](CC(=O)N2CCCCC2)O[C@@H]1CO	.	.	.	0	.	.	.
Cc1ccc(SC2=C(Sc3ccc(C)cc3)C(=O)c3ccccc3C2=O)cc1	25*	6	7	0	2	63*	12*
CO[C@@H]1CN(C)C(=O)c2ccc(NC(=O)NC(C)C)cc2OC[C@@H](C)N(CC2CC2)C[C@H]1C	.	.	.	0	.	.	.
C[C@@H]1CCCCO[C@H](CN(C)Cc2ccncc2)[C@H](C)CN([C@H](C)CO)C(=O)c2cc(NC(=O)Nc3ccc(C(F)(F)F)cc3)ccc2O1	.	.	.	0	.	.	.
O=C(NCCN1CCOCC1)c1ccc(/C=C2\Sc3ccccc3N(Cc3ccccc3F)C2=O)cc1	8	-8	0	0	-1	.	.
CCN1CC(=O)Nc2cc(S(=O)(=O)N3CCOCC3)ccc21	32*	-4	-8	0	-1	49*	46*
O=C(O)CCc1ccc(-c2ccc(Br)cc2)o1	29*	1	2	.	-9	24*	71*
O=c1[nH]c(Cc2ccccc2)nc2scc(-c3ccccc3)c12	-1	-5	1	.	4	.	.
O=C(N=Nc1c(O)n(Cc2ccccc2)c2ccccc12)c1ccc(O)cc1	3	28	-14	0	-4	.	.
C[C@@H]1CCCCO[C@@H](CN(C)S(=O)(=O)c2cccs2)[C@H](C)CN([C@H](C)CO)C(=O)c2cc(NC(=O)c3ccccc3)ccc2O1	.	.	.	0	.	.	.
Cc1ccc(SCCNC(=O)CN2C(=O)c3ccccc3S2(=O)=O)cc1	-1	-4	0	.	0	.	.
CC=Cc1ccc2n(c1=O)C[C@H]1[C@H](CO)[C@@H](C(=O)N3CCCCC3)[C@@H]2N1C(=O)C1CCC1 (mixture of isomers)	.	.	.	0	.	.	.
O=C(NC1CCCCC1)c1ccc(CS(=O)Cc2ccccc2Cl)o1 (stereo unspecified)	3	1	-6	0	2	.	.
COc1ccc(-c2cnc3c(c2)C(=O)N([C@@H](C)CO)C[C@@H](C)[C@@H](CN(C)S(=O)(=O)c2ccc(OC)cc2)O3)cc1	.	.	.	0	.	.	.
O=C(CC1(O)C(=O)Nc2ccc(Br)cc21)c1ccccc1 (stereo unspecified)	-9	5	-4	0	-5	.	.
